Screening results: PubChem, several laboratories
In the library only some 1.6% were active in any assay of this set; here they are far more common.
PKA-R2B activ = activates the human PKA-R2B holoenzyme complex. activation, % at 11.4 µM. PKA-R2B holoenzyme dissociation, Cy5-IP20 fluorescence polarization; R2B truncated from residue 108, S112A mutant; 0% DMSO only, 100% 113 µM cGMP. P22694+P31323. 340,000 tested, 0.079% active;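 active means activation above a cutoff set at the mean over all compounds plus 3 SD, cut at about 18% in these data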;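 further: higher means more holoenzyme dissociation and a rise in polarization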
Target sequence (P31323 whole entry, looked up, other chains not shown, the tested form may be a part): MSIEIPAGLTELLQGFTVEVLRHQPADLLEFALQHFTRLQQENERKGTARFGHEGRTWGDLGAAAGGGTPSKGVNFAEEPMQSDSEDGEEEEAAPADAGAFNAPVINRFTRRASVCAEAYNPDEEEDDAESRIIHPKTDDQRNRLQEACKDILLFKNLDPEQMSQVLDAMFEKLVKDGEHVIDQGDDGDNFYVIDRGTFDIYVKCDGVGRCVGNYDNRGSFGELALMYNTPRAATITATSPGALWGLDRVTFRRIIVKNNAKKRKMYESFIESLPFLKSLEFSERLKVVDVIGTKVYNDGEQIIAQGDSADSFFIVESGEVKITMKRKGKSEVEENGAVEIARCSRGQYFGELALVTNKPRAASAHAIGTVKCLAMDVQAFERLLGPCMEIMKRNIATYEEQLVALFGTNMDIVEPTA
TPT1 inh = blocks Candida albicans tRNA 2'-phosphotransferase | recombinant caTPT1, FP RNA substrate dephosphorylation | inhibition, % at 5 µM | 300,000 tested, 0.81% active;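 active means inhibition above the mean of all tested compounds plus 3 SD, set per screening campaign, cut at about 24% in these data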;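 further: plate controls were DMSO alone for no effect and ferristatin control at 100 nM for full effect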
HNF4A DNA FP = change in binding of human HNF4 alpha to DNA; HNF4a-FITC DNA binding, fluorescence polarization, 1 h; 360,000 tested, 0.3% active; P41235; activity change, % at 10 µM; in the data active means activity change above about 30%, passing the limit was not always enough
CSN inh = blocks human CSN-mediated cullin deneddylation | Q92905 | Purified CSN, SCF-Nedd8-OG deneddylation, fluorescence polarization | inhibition, % at 12.5 µM | 360,000 tested, 0.38% active;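 active means pattern-corrected inhibition above about 35%, with an unprinted fluorescence ratio check between 0.5 and 1.5, limit read from the data, passing the limit was not always enough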;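 further: 0% = enzyme with substrate and 100% = substrate without enzyme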
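Test system: Human Csn5 produced in HEK293T cells | Compound: 12.5 µM single point | Times: 90 min, room temperature | Signal: Fluorescence polarization readout | Read-out basis: % inhibition of substrate cleavage by Csn5 | Controls: no-enzyme wells high, enzyme-with-substrate wells low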
PKA-R1A activ = activators of PKA-R1A complex; P00514+P68181; activation, % at 11.4 µM; PKA-R1A dissociation, Cy5-IP20 fluorescence polarization; scaled: DMSO 0%, 113 µM cGMP 100%; 340,000 tested, 0.083% active; AID 504707;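 active means percent activation above the mean of all tested compounds plus 3 SD, cut at about 19% in these data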;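 further: higher means more PKAc released from R1A so a rise in polarization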
Rpn11 inh = Rpn11 (human) deubiquitinase inhibition | human 26S proteasome, Ub4-pepOG fluorescence polarization; 20S core pre-blocked with epoxomicin | calls only at 20 µM | 360,000 tested, 0.59% active | AID 588493;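 active means inhibition at 20 µM, scaled to each plate's controls, above about 33%, limit read from the data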
caTPT1 confirm = confirmation of Candida albicans TPT1 inhibitors. shares compounds with TPT1 inh. recombinant caTPT1, fluorescence polarization, RNase T1 coupled. inhibition, % at 5 µM. 2,400 tested, 74% active. AID 2149;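 active means inhibition above the primary screen limit, the mean inhibition of all tested compounds plus 3 SD, cut at about 25% in these data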
RNase T1 counter = blocks Aspergillus oryzae RNase T1, a TPT1 counter-screen | shares compounds with TPT1 inh | RNase T1 cleavage, fluorescence polarization, 1536-well | inhibition, % at 5 µM | 2,400 tested, 83% active | AID 2153;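 active means inhibition above the solvent-only control well mean plus 3 SD, limit set per screening run, cut at about 23% in these data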;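 further: plate controls were DMSO wells with enzyme for no effect and wells without RNase T1 for full effect; inhibitors block cleavage so intact labeled substrate keeps polarization high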
Target sequence (P00651 whole entry, looked up): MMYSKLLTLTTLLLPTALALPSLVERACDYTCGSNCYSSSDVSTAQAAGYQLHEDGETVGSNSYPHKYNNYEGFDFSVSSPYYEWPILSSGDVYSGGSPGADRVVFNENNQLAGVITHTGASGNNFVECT
* marks the source's active call; other numbers are inactive results.

For CNC(=O)CC1C(=O)N(c2ccc(F)cc2)C(=S)N1NC(=O)c1ccc(Br)cc1 (stereo unspecified) the results were PKA-R2B activ 1, TPT1 inh 1, HNF4A DNA FP 1, CSN inh 1, PKA-R1A activ -7 and Rpn11 inh inactive.
COc1ccc(CNC(=O)c2cncc(Br)c2)cc1 was read as PKA-R2B activ 8, TPT1 inh -1, HNF4A DNA FP -4, CSN inh 1, PKA-R1A activ 7 and Rpn11 inh inactive.
CCOC(=O)c1c(-c2ccccc2)csc1NC(=O)/C(C#N)=C/c1ccc(O)c(OC)c1 was read as PKA-R2B activ -6, TPT1 inh 178*, HNF4A DNA FP 141, CSN inh 125, PKA-R1A activ 1, caTPT1 confirm 192* and RNase T1 counter 174*.
CC(C)(C)c1ccc(/C=C2\Oc3cc(O)ccc3C2=O)cc1 was read as PKA-R2B activ 5, TPT1 inh 30*, HNF4A DNA FP 11, CSN inh 17, PKA-R1A activ -2, Rpn11 inh inactive, caTPT1 confirm 67* and RNase T1 counter 72*.
`CC(C)N1CCc2c(sc(NC(=O)c3ccc(S(=O)(=O)N4CCOCC4)cc3)c2C#N)C1` gave PKA-R2B activ 5, TPT1 inh 127*, HNF4A DNA FP 98, CSN inh 26, PKA-R1A activ 6, caTPT1 confirm 156* and RNase T1 counter 147*.
For Cc1ccc(-c2nnc(Nc3ccc4c(c3)OCO4)c3ccccc23)cc1S(=O)(=O)NCCO the results were PKA-R2B activ -13, TPT1 inh 0, HNF4A DNA FP 2, CSN inh -7, PKA-R1A activ -5 and Rpn11 inh inactive.
CCOc1cc(NC(=O)c2cccs2)c(OCC)cc1NC(=O)CCC(=O)NCCN1CCOCC1 was read as PKA-R2B activ 2, TPT1 inh 0, HNF4A DNA FP 3, CSN inh 2, PKA-R1A activ 5 and Rpn11 inh inactive.
Screening Cc1ccc(S(=O)(=O)Cn2nnnc2C(C(C)C)N2CCC(O)CC2)cc1 (stereo unspecified) returned PKA-R2B activ -5, TPT1 inh 3, HNF4A DNA FP 5, CSN inh 7, PKA-R1A activ 0 and Rpn11 inh inactive.
Screening CC1CCN(CCOCCOc2ccc(Cl)cc2Br)CC1 returned PKA-R2B activ -15, TPT1 inh -2, HNF4A DNA FP 1, CSN inh 1, PKA-R1A activ -2 and Rpn11 inh inactive.
COc1ccc(CN(C)CC(=O)NC(C)c2ccccc2)c(OC)c1 (stereo unspecified) was read as PKA-R2B activ -10, TPT1 inh 99*, HNF4A DNA FP 3, CSN inh 3, PKA-R1A activ -5, Rpn11 inh inactive, caTPT1 confirm 8 and RNase T1 counter 10.
`O=C(O)c1cc(O)c2c(c1)[C@@H]([C@H]1c3cc(C(=O)O)cc(O)c3C(=O)c3c(O[C@@H]4O[C@H](CO)[C@@H](O)[C@H](O)[C@H]4O)cccc31)c1cccc(OC3O[C@H](CO)[C@@H](O)[C@H](O)[C@H]3O)c1C2=O` (stereo partly specified) gave PKA-R2B activ 18, TPT1 inh 77*, HNF4A DNA FP -87, CSN inh 45, PKA-R1A activ 6, Rpn11 inh inactive, caTPT1 confirm 84* and RNase T1 counter 6.
For C=CCSC1=N/C(=C\c2sccc2C)C(=O)S1 the results were PKA-R2B activ -3, TPT1 inh 1, HNF4A DNA FP -2, CSN inh -1, PKA-R1A activ 5 and Rpn11 inh inactive.
Screening CS(=O)(=O)C1=NSC2=NC(=O)/C(=C\c3ccc(-c4ccccc4)o3)C(=N)N21 returned TPT1 inh 7.
CCOC(=O)c1c(CSc2ccccc2)n(C)c2cc(Br)c(OC)c(O)c12 was read as PKA-R2B activ -4, TPT1 inh 0, HNF4A DNA FP 2, CSN inh 1, PKA-R1A activ 4 and Rpn11 inh inactive.
`COC(=O)c1ccc2c(c1)C(=O)/C(=C/c1ccc(O)cc1)O2` gave PKA-R2B activ -9, TPT1 inh 28*, HNF4A DNA FP 20, CSN inh 14, PKA-R1A activ 5, Rpn11 inh inactive, caTPT1 confirm 20 and RNase T1 counter 28*.
For C=CCn1c(=O)/c(=C/c2ccc(C)o2)s/c1=C(/C#N)C(=O)c1ccccc1 the results were PKA-R2B activ 7, TPT1 inh 106*, HNF4A DNA FP 50, CSN inh 45*, PKA-R1A activ 12, caTPT1 confirm 144* and RNase T1 counter 142*.
`CCOc1ccc(NC(=O)c2ccc(NC(=O)CSc3nc4ccccc4c(=O)[nH]3)cc2)cc1` gave PKA-R2B activ 4, TPT1 inh 53*, HNF4A DNA FP -2, CSN inh 5, PKA-R1A activ -14, Rpn11 inh inactive, caTPT1 confirm 0 and RNase T1 counter 2.
`CCCCCCCCNC(=O)c1ccc(C)cc1` gave TPT1 inh 37*, caTPT1 confirm 13 and RNase T1 counter 20.
`CC1C/C(=C/c2ccco2)C(=O)/C(=C/c2ccco2)C1` (stereo unspecified) gave TPT1 inh 61*, caTPT1 confirm 62* and RNase T1 counter 71*.
CC1C/C(=C/c2ccccn2)C(=O)/C(=C/c2ccccn2)C1 (stereo unspecified) was read as PKA-R2B activ -6, TPT1 inh -2, HNF4A DNA FP 8, CSN inh 8, PKA-R1A activ -5 and Rpn11 inh inactive.
`CC(=O)Nc1ccc(N=Cc2c(O)c(C(=O)Nc3ccccc3)cc3ccccc23)cc1` gave TPT1 inh 121*, caTPT1 confirm 109* and RNase T1 counter 107*.
For Cc1cc(NC(=O)c2cccnc2)ccc1Br the results were PKA-R2B activ -6, TPT1 inh -2, HNF4A DNA FP 1, CSN inh -3, PKA-R1A activ -6 and Rpn11 inh inactive.
Screening COC(=O)c1c(-c2ccc(OC)c(OC)c2)csc1N returned PKA-R2B activ -4, TPT1 inh 2, HNF4A DNA FP 0, CSN inh 2, PKA-R1A activ 5 and Rpn11 inh inactive.
`COC(=O)c1c(-c2ccc3ccccc3c2)csc1NC(=O)Cc1ccc(OC)c(OC)c1` gave PKA-R2B activ -3, TPT1 inh 39*, HNF4A DNA FP 35, CSN inh 5, PKA-R1A activ -2, caTPT1 confirm 63* and RNase T1 counter 70*.
